Laboratory results from paper PMC3288683 (Bioconjugate Chemistry, 2012).

Key:
[1] = system: CHO-K1 cells; assay: specificity of uptake by flow cytometry, negative control cells; type: cell-based, Chinese hamster; conditions: all concentrations (0.1, 0.2, 0.35, 0.5 μM), 6 h at 37°C
[2] = system: SH-SY5Y cells; assay: Vybrant MTT Cell Proliferation Assay; type: cell-based, human; conditions: SH-SY5Y cells, 0.1, 0.5 and 1 μM, 12 h at 37°C, absorbance at 540 nm
In short: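 SH-SY5Y cells, maintained in 1:1 DMEM:F12 with 10% FBS at 37°C under 5% CO2, seeded at 2 × 10^4 cells/well and grown overnight in phenol red-free DMEM:F12. Exposed to test compound (0.1, 0.5, 1 μM) for 12 h at 37°C, then to MTT 1 mg/mL for 4 h. Formazan dissolved in Me2SO; absorbance read at 540 nm against untreated control cells.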

[3] = system: SH-SY5Y cells; assay: specificity of uptake by flow cytometry; type: cell-based, human; conditions: 0.1 μM, 6 h at 37°C, three replicate experiments
[4] = system: SH-SY5Y cells; assay: live cell co-localization with RFP-labeled Rab5 in early endosomes; type: cell-based, human; conditions: 0.1 μM, 1 h at 37°C, intensities along the x-axis, Amira 5 software
[5] = system: SH-SY5Y cells; assay: time course of agent uptake by confocal microscopy; type: cell-based, human; conditions: 0.1 μM, 37°C
[6] = system: CHO-K1 cells; assay: comparative uptake study by confocal microscopy, negative control cells; type: cell-based, Chinese hamster
[7] = system: SH-SY5Y cells; assay: comparative uptake study by confocal microscopy; type: cell-based, human; conditions: 0.1 μM, 4 h at 37°C, 3 fields per slide

Row | Compound | specificity ratio (WT4879 vs WT4786 uptake) [1] | cellular toxicity (MTT cell viability) [2] | uptake of WT4879 relative to WT4786 (ratio of specific over non-specific uptake) [3] | overlap of AlexaFluor 488 intensity with RFP-labeled Rab5 intensity [4] | time course of uptake intensity ([5]; 0-12 h, ImageJ, three regions of interest) | uptake at 0.25 and 0.5 h ([5]; data not shown) | uptake after 1 h ([5]; uniformly distributed in the cytoplasm) | uptake in CHO-K1 cells relative to SH-SY5Y cells ([6]; 0.1 μM, 4 h at 37°C, confocal microscopy, 3 fields per slide) | non-specific uptake in control cell-line CHO-K1 ([6]; conclusion, in words) | uptake in SH-SY5Y cells relative to the specific WT4879 [7]
1 | Cc1cn(CC(=O)N(CCNC(=O)CN(CCNC(=O)CN(CCNC(=O)CN(CCNC(=O)CN(CCNC(=O)CN(CCNC(=O)CN(CCNC(=O)CN(CCNC(=O)CN(CCNC(=O)COCCOCCNC(=O)[C@H](CO)NC(=O)[C@H](Cc2ccccc2)N(C)C(=O)CNC(=O)[C@@H](C)NC(=O)[C@@H](N)Cc2ccc(O)cc2)C(=O)Cn2ccc(N)nc2=O)C(=O)Cn2cnc3c(N)ncnc32)C(=O)Cn2cc(C)c(=O)[nH]c2=O)C(=O)Cn2cnc3c(=O)[nH]c(N)nc32)C(=O)Cn2cnc3c(=O)[nH]c(N)nc32)C(=O)Cn2cc(C)c(=O)[nH]c2=O)C(=O)Cn2cnc3c(=O)[nH]c(N)nc32)C(=O)Cn2ccc(N)nc2=O)CC(=O)NCCN(CC(=O)NCCN(CC(=O)NCCN(CC(=O)NCCOCCOCC(=O)N[C@@H](CSC2CC(=O)N(CCCCCNC(=O)c3ccc(-c4c5ccc(=N)c(S(=O)(=O)O)c-5oc5c(S(=O)(=O)O)c(N)ccc45)c(C(=O)O)c3)C2=O)C(=O)O)C(=O)Cn2ccc(N)nc2=O)C(=O)Cn2cnc3c(N)ncnc32)C(=O)Cn2ccc(N)nc2=O)c(=O)[nH]c1=O (stereo partly drawn) [WT4879, Tyr-D-Ala-Gly-N-MePhe-Ser-AEEA-CAT GGT GCT CAC-AEEA-Cys-AlexaFluor488] | 1 ± 0.3 | No cellular toxicity was observed | ~ 5 fold | > 95% | increased with time up to 4 h, leveling off thereafter | No significant uptake | taken up strongly | ~ 21% | minimal non-specific uptake | 
2 | Ala-D-Ala-Gly-N-MePhe-Ser-AEEA-CAT GGT GCT CAC-AEEA-Cys-AlexaFluor488 [WT4786] |  |  |  |  |  |  |  |  |  | ~ 20%
